Nine compounds from ChEMBL document CHEMBL2034946, “Synthesis and biological evaluation of cyclic sulfamide derivatives as 11β-hydroxysteroid dehydrogenase 1 inhibitors” (ACS Med Chem Lett, 2012) can be followed below.

Structures are written as SMILES.

Data set [1] has as its target 11-beta-hydroxysteroid dehydrogenase 1 (Homo sapiens, UniProt P28845). The data set is described as follows: Inhibition of human 11beta-HSD1 expressed in CHO-K1 cells using cortisone as substrate after 3 hrs by HTRF assay. The note with it: read-out: IC50. Format: cell-based. The method in brief: (§1)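 Cells overexpressing human or mouse 11β-HSD1 incubated with cortisone plus compound for 3 h; cortisol measured by HTRF. IC50 fitted from concentration-dependent inhibition curves; means ± SEM of triplicate experiments.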

Data set [2] addresses 11-beta-hydroxysteroid dehydrogenase 1 (Mus musculus, UniProt P50172). The data set is described as follows: Inhibition of mouse 11beta-HSD1 expressed in CHO-K1 cells using cortisone as substrate after 3 hrs by HTRF assay. The format is cell-based. The procedure, abridged:
as §1

The test system of data set [3] is Mus musculus. Briefly: Ex-vivo inhibition of 11betaHSD1 in C57BL/6 mouse fat at 20 mg/kg, po after 2 hrs by ELISA. The format is functional. Conditions: C57BL/6, 2 h. The method in brief:
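Normal mice dosed orally (1, 5, 10 or 20 mpk); 11β-HSD1 activity in fat tissue measured ex vivo 2 h post-dose.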

The test system of data set [4] is Mus musculus. The data set is described as follows: Ex-vivo inhibition of 11betaHSD1 in C57BL/6 mouse liver at 20 mg/kg, po after 2 hrs by ELISA. Format: functional. Conditions: C57BL/6, Liver. The procedure, abridged:
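Normal mice given 20 mpk orally; liver tissue taken 2 h after dosing and 11β-HSD1 activity measured ex vivo as % inhibition relative to vehicle.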

Data set [5] can be described thus: Metabolic stability in rat liver microsomes assessed as compound remaining after 30 mins. Format: ADME, Microsome. The note with it: read-out: Stability. The method in brief: (§2)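 Human and rat liver microsomes incubated with compound for 30 min; stability reported as percent parent compound remaining.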
Data set [6] is described as follows: Metabolic stability in human liver microsomes assessed as compound remaining after 30 mins. Format: ADME, Microsome. The note with it: read-out: Stability. The procedure, abridged: as §2

Sequence of 11-beta-hydroxysteroid dehydrogenase 1 (Mus musculus, UniProt P50172) (P50172 whole entry): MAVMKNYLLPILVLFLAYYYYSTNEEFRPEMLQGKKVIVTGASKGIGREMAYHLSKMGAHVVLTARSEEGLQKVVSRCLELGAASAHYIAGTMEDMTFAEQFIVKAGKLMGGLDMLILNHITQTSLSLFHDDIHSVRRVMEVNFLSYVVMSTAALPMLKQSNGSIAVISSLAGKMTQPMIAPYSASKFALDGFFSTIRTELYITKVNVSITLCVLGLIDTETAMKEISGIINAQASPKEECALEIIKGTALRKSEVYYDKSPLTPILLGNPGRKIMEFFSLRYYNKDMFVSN
Sequence of 11-beta-hydroxysteroid dehydrogenase 1 (Homo sapiens, UniProt P28845) (P28845 whole entry): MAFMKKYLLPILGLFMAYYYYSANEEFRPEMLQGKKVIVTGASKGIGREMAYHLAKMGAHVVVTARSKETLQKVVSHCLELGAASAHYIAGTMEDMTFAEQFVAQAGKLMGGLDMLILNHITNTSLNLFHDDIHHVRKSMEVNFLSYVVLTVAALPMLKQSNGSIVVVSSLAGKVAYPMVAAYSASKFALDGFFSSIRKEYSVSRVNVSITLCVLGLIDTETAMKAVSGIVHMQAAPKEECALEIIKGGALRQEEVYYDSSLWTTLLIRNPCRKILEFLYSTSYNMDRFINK

For the compound `NC(=O)[C@]12CC3CC(C1)[C@@H](NC(=O)CN1CCCN(c4ccccc4)S1(=O)=O)C(C3)C2`, the IC50 in data set [1] was 17 nM; in data set [2], 207 nM.

For the compound `CN(CC(=O)N[C@H]1C2CC3CC1C[C@](C(N)=O)(C3)C2)S(=O)(=O)N(C)c1c(Cl)cc(Cl)cc1Cl`, the IC50 in data set [1] came out at 1 nM; in data set [2] it was 2 nM. Moreover, the inhibition in vivo at 20 mg/kg with Mus musculus [3] came to 33.3%; in the data set on Mus musculus [4], 57.8%. Moreover, the figures for the remaining at 0.5 h in data set [5] and in data set [6] were 7% and 21%, respectively.

Turning to `O=C(CN1CCCN(c2ccccc2)S1(=O)=O)NC12CC3CC(CC(C3)C1)C2`, the IC50 in data set [1] was found to be 3370 nM.

Turning to `CC1(C)CN(CC(=O)N[C@H]2C3CC4CC2C[C@](C(N)=O)(C4)C3)S(=O)(=O)N(c2c(Cl)cc(Cl)cc2Cl)C1`, the values for the IC50 in data set [1] and in data set [2] were 5 nM and 26 nM, respectively. At 20 mg/kg the inhibition in vivo in the data set with Mus musculus [3] was 29.9%.

Consider `CC1CCN(c2c(Cl)cc(Cl)cc2Cl)S(=O)(=O)N1CC(=O)N[C@H]1C2CC3CC1C[C@](C(N)=O)(C3)C2` (mixture of isomers), for which the IC50 in data set [1] came to 1 nM; in data set [2] it was 70 nM. In the data set with Mus musculus [3], at 20 mg/kg the inhibition in vivo was 74.5%. For the same compound, the remaining at 0.5 h in data set [5] turned out to be 70%; in data set [6], 94%.

`NC(=O)[C@]12CC3CC(C1)[C@@H](NC(=O)CN1CCCN(c4ccccc4F)S1(=O)=O)C(C3)C2`: the IC50 in data set [1] was 14 nM; in data set [2] it was 170 nM.

Take `NC(=O)[C@]12CC3CC(C1)[C@@H](NC(=O)CN1CCCN(c4c(F)cc(F)cc4F)S1(=O)=O)C(C3)C2`: the IC50 in data set [1] was 20 nM; in data set [2], 157 nM.

`NC(=O)[C@]12CC3CC(C1)[C@@H](NC(=O)CN1CCCN(c4ccc(F)cc4)S1(=O)=O)C(C3)C2`: the results for the IC50 in data set [1] and in data set [2] were 351000 nM and 15500 nM, respectively.

For `O=C(CN1CCCN(CCc2ccccc2)S1(=O)=O)NC1C2CC3CC(C2)CC1C3` (centres undefined), in data set [1], the IC50 turned out to be 1660 nM.
